The results in this text go back to ChEMBL document CHEMBL1157664, “Aminopyridinecarboxamide-based inhibitors: Structure-activity relationship” (Bioorg Med Chem, 2010).

The source made the active and inactive calls. No cut-off for these calls is given here.

In test [1] the target is T1, Inhibitor of nuclear factor kappa-B kinase subunit alpha (Homo sapiens, UniProt O15111).
T1 sequence (O15111 whole entry): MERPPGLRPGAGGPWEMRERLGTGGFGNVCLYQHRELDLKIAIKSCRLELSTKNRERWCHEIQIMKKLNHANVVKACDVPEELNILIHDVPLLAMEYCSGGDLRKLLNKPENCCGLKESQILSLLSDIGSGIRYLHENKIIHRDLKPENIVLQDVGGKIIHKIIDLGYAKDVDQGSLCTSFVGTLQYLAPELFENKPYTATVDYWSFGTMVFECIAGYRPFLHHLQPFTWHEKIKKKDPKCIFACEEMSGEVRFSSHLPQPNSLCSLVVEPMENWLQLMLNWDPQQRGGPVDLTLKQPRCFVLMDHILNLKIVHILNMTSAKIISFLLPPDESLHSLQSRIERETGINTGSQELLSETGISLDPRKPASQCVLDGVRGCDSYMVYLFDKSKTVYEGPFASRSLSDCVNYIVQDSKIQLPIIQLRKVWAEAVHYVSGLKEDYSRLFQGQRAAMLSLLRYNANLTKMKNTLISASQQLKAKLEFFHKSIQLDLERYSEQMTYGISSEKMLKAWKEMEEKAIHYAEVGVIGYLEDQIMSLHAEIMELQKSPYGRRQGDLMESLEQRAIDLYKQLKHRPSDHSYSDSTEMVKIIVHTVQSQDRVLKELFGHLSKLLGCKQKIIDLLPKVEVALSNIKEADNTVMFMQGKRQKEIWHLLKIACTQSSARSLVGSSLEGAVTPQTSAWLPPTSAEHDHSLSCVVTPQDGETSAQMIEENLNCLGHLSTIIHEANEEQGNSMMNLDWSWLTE
The test can be described thus: Inhibition of IKK1.

For test [2], the target named is T2, Inhibitor of nuclear factor kappa-B kinase subunit epsilon (Homo sapiens) (UniProt Q14164).
T2 sequence (whole entry): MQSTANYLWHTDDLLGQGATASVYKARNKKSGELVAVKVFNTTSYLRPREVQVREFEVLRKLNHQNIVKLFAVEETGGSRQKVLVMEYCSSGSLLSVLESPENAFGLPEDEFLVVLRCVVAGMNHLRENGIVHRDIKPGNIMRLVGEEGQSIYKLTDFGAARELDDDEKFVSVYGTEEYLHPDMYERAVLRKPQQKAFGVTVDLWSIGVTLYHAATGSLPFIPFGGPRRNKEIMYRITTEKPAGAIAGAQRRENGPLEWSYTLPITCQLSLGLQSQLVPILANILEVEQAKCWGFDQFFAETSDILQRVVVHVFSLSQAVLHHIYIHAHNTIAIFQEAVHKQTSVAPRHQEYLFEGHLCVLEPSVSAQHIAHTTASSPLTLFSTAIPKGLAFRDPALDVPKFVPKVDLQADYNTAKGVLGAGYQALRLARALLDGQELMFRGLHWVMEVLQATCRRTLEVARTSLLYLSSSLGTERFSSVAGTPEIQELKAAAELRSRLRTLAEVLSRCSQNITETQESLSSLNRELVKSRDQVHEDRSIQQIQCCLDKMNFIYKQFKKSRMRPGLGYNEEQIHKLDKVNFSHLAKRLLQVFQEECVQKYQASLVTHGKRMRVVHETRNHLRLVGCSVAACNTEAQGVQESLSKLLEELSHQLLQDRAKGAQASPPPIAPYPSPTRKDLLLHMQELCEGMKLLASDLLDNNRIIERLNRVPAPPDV
The test can be described thus: Inhibition of IKKI.

Test [3] deals with T3, Serine/threonine-protein kinase TBK1 (Homo sapiens) (UniProt Q9UHD2).
T3 sequence (whole entry): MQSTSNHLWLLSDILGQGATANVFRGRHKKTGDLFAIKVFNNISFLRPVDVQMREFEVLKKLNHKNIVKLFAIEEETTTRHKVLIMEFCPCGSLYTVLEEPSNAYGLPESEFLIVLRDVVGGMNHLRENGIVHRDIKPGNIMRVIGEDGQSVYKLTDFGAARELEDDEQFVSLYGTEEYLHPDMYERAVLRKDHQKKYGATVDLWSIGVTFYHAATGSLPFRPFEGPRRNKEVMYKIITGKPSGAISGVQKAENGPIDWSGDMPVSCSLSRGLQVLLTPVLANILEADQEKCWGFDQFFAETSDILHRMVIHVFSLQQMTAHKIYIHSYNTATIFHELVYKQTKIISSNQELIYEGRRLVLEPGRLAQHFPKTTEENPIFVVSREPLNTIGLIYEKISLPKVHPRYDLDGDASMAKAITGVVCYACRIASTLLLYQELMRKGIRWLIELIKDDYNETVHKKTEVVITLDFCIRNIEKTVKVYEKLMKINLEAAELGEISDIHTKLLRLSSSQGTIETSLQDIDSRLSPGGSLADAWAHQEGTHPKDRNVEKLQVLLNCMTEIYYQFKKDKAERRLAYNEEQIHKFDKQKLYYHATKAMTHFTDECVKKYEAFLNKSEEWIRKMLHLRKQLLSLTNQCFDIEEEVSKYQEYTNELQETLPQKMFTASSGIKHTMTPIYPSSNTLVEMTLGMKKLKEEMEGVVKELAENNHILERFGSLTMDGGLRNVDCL
The test can be described thus: Inhibition of TBK1.

A short description of test [4]: Antiinflammatory activity in human synovial fibroblasts assessed as inhibition of IL-1-beta-stimulated IL8 production treated 1 hr before IL1-beta challenge measured after 18 hrs by ELISA. It is filed as functional. The gist of the method:
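Rheumatoid arthritis patient synovial fibroblasts seeded at 1.5 × 10^4 cells/well in DMEM + 15% FBS and left to attach overnight. Medium then changed to DMEM + 1% FBS. Cells pretreated 1 h with increasing compound concentrations (0.2% Me2SO final), then stimulated 18 h with 1 ng/mL IL-1β. Secreted IL-8 measured by ELISA against standard curves (4-parameter logistic). Cytotoxicity checked by Alamar Blue.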

Test [5] deals with T4, Inhibitor of nuclear factor kappa-B kinase subunit beta (Homo sapiens, UniProt O14920).
T4 sequence (O14920 whole entry): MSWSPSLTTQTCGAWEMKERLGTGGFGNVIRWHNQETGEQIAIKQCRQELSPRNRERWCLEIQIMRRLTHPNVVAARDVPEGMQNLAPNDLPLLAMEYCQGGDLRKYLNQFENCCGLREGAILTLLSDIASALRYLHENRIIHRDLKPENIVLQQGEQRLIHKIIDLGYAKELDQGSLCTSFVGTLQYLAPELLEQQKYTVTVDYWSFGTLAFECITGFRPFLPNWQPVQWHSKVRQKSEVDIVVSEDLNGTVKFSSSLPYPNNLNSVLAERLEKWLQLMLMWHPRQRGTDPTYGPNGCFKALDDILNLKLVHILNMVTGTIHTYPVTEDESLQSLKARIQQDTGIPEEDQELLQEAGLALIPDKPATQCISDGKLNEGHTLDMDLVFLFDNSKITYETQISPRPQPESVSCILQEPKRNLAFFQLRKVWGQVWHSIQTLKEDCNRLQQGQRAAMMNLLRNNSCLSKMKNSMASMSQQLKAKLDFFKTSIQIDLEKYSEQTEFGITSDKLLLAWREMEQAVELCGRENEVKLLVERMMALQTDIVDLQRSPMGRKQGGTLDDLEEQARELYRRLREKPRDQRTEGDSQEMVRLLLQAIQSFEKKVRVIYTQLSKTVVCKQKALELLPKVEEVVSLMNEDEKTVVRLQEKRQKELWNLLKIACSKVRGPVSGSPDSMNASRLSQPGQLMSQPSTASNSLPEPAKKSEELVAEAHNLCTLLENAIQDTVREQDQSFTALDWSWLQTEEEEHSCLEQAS
The test can be described thus: Inhibition of human recombinant IKK2-mediated transfer of [gamma33P]ATP to biotinylated IkappaBalpha after 30 mins by scintillation counting. Summed up:
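Recombinant human IKK-2 enzyme (46 nM/rxn, 200 ng/rxn). Substrate 5 µM biotinylated IκBα peptide (residues spanning Ser32/Ser36) with 1 µM ATP plus 0.1 µCi [γ-33P]ATP. Buffer 25 mM Hepes pH 7.6 with 1 mM DTT, 2 mM MgCl2, 2 mM MnCl2, 10 mM NaF. Incubated 30 min at 25 °C, stopped with AG1X8 resin in formate buffer pH 3. Supernatant ³³P read by scintillation counting.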

For `CN1CCN(c2cc(C(=O)Nc3ccc4c(c3)-c3c(c(C(N)=O)nn3-c3ccc(F)cc3)CC4)c(Cl)cn2)CC1`, the IC50 (as a rule, the point on the concentration scale where inhibition reaches its midpoint) was 14 µM in test [1], 940 nM in test [4] and 25 nM in test [5]. In addition, the inhibition entry in test [2] and in test [3] was “inactive” in each case.
